Measurements reported in ChEMBL document CHEMBL4680108, “Ancistrolikokine E, a 5,8'-Coupled Naphthylisoquinoline Alkaloid, Eliminates the Tolerance of Cancer Cells to Nutrition Starvation by Inhibition of the Akt/mTOR/Autophagy Signaling Pathway” (2018).

Legend:
PANC-1 [1] = test: Anti-austerity activity against nutrient-deprived human PANC-1 cells assessed as cell death incubated for 24 hrs by WST-8 assay; assay type: functional
Method in brief: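 Human PANC-1 pancreatic cancer cells tested in parallel in nutrient-deprived medium (NDM) and in nutrient-rich DMEM. PC50 is the concentration that kills 50% of cells in NDM without toxicity in DMEM.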

PANC-1 [2] = test: Inhibition of autophagy in human PANC-1 cells cultured in nutrient-deprived medium assessed as accumulation of LC3-2 expression at 25 uM after 6 hrs by Western blot analysis relative to control; assay type: functional

| Structure (SMILES) | PC50 (PANC-1 [1]) | fold change (FC) (PANC-1 [2]) |
| --- | --- | --- |
| COc1cc(C[C@H]2C(=O)OC[C@@H]2Cc2ccc(OC)c(OC)c2)ccc1O [ARCTIGENIN] | 0.83 µM |  |
| CCN(CC)CCCC(C)Nc1ccnc2cc(Cl)ccc12 (configuration not stated) [CHLOROQUINE] |  | 2 |
